According to ChEMBL document CHEMBL1122660 (J Med Chem, 1984):

Experiments:
[1] = species: Mus musculus; experiment: Percentage change in WBC at optimum dose on day 3; format: functional
[2] = system: P388; experiment: Ratio of optimal dose (OD) and minimum effective dose (MED) required for antitumor activity in mice bearing P-388 lymphocytic leukemia; format: functional, Mus musculus
[3] = system: P388; experiment: Optimum dose (mg/kg) against P388 leukemic cells; format: functional, Mus musculus
[4] = system: P388; experiment: Maximum percent T/C (antitumor activity) against P388 leukemia cells for Mitomycin C; format: functional, Mus musculus
[5] = system: P388; experiment: Maximum percent T/C (antitumor activity) against P388 leukemia cells; format: functional, Mus musculus
[6] = system: P388; experiment: Minimum effective dose against P388 leukemic cells; format: functional; conditions: Mus musculus, read-out: MED
[7] = species: Mus musculus; experiment: Maximum percent T/C (antitumor activity) against P388 leukemia cells for Mitomycin C. The number of 30-day survivors is given in the parenthesis.; format: functional
[8] = Partition coefficient between 1-octanol and water containing phosphate buffer at pH 7.4; format: physicochemical; conditions: 1-octanol/water containing phosphate buffer
[9] = Distribution between 1-octanol and water containing phosphate buffer at pH 7.4; format: physicochemical; conditions: 1-octanol/water containing phosphate buffer
[10] = species: Mus musculus; experiment: Maximum percent T/C (antitumor activity) against P388 leukemia cells for the compound. The number of 30-day survivors is given in the parenthesis.; format: functional
[11] = system: Mus musculus; experiment: Evaluated for antitumor activity against B-16 melanoma in mice at a dose 8 mg/kg day, ip, on days 1, 4, and 7 against B-16 Melanoma cell; format: functional
[12] = system: Mus musculus; experiment: Evaluated for antitumor activity against B-16 melanoma in mice aat a dose 2 mg/kg day, ip,on days 1, 4, and 7 against B-16 Melanoma cell; format: functional
[13] = system: Mus musculus; experiment: Evaluated for antitumor activity against B-16 melanoma in mice at a dose 4 mg/kg day, ip, on days 1, 4, and 7 against B-16 Melanoma cell; format: functional
Method in brief: (§1)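 B-16 melanoma in mice, run at Bristol Laboratories by standard NCI protocols. Compound given ip on days 1, 4 and 7 in Me2SO + buffered saline vehicle; ten mice per dose. Read-outs per dose: %T/C, number of survivors, and weight change.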

[14] = system: Mus musculus; experiment: Evaluated for antitumor activity against B-16 melanoma in mice at a dose 6 mg/kg day, ip, on days 1, 4, and 7 against B-16 Melanoma cell; format: functional
[15] = system: Mus musculus; experiment: Evaluated for antitumor activity against B-16 melanoma in mice at a dose 2 mg/kg day, ip, on days 1, 4, and 7 against B-16 Melanoma cell; format: functional; method in brief: as §1
[16] = system: Mus musculus; experiment: Evaluated for antitumor activity against B-16 melanoma in mice aat a dose 3 mg/kg day, ip,on days 1, 4, and 7 against B-16 Melanoma cell; format: functional
[17] = system: Mus musculus; experiment: Evaluated for antitumor activity against B-16 melanoma in mice at a dose 3 mg/kg day, ip, on days 1, 4, and 7 against B-16 Melanoma cell *-Tumors survivors on day 62; format: functional
[18] = system: Mus musculus; experiment: Evaluated for antitumor activity against B-16 melanoma in mice at a dose 12 mg/kg day, ip, on days 1, 4, and 7 against B-16 Melanoma cell; format: functional
[19] = system: Mus musculus; experiment: Evaluated for antitumor activity against B-16 melanoma in mice at a dose 5 mg/kg day, ip, on days 1, 4, and 7 against B-16 Melanoma cell; format: functional
[20] = system: Mus musculus; experiment: Evaluated for antitumor activity against B-16 melanoma in mice at a dose 5 mg/kg day, ip, on days 1, 4, and 7 against B-16 Melanoma cell *-Tumors survivors on day 62; format: functional
[21] = system: Mus musculus; experiment: Evaluated for antitumor activity against B-16 melanoma in mice at a dose 3 mg/kg day, ip, on days 1, 4, and 7 against B-16 Melanoma cell; format: functional; method in brief: as §1
[22] = system: Mus musculus; experiment: Evaluated for antitumor activity against B-16 melanoma in mice aat a dose 1 mg/kg day, ip,on days 1, 4, and 7 against B-16 Melanoma cell; format: functional; method in brief: as §1
[23] = system: Mus musculus; experiment: Evaluated for antitumor activity against B-16 melanoma in mice at a dose 4 mg/kg day, ip, on days 1, 4, and 7 against B-16 Melanoma cell *-Tumors survivors on day 62; format: functional
[24] = species: Mus musculus; experiment: Maximum percent T/C (antitumor activity) against P388 leukemia cells for the compound; 144-325; format: functional
[25] = system: Mus musculus; experiment: Evaluated for antitumor activity against B-16 melanoma in mice at a dose 1 mg/kg day, ip, on days 1, 4, and 7 against B-16 Melanoma cell *-Tumors survivors on day 62; format: functional
[26] = system: Mus musculus; experiment: Evaluated for antitumor activity against B-16 melanoma in mice at a dose 1 mg/kg day, ip, on days 1, 4, and 7 against B-16 Melanoma cell; format: functional; method in brief: as §1
[27] = system: Mus musculus; experiment: Evaluated for antitumor activity against B-16 melanoma in mice at a dose 2 mg/kg day, ip, on days 1, 4, and 7 against B-16 Melanoma cell *-Tumors survivors on day 62; format: functional

| SMILES | Change [1] | Therapeutic ratio [2] | OD [3] | T/C [4] | T/C [5] | minimal effective dose [6] | logD [8] | logD [9] | other results |
| --- | --- | --- | --- | --- | --- | --- | --- | --- | --- |
| COC12[C@@H]3N[C@@H]3CN1C1=C(C(=O)C(Nc3nnc(C)s3)=C(C)C1=O)[C@@H]2COC(N)=O (some centres not stated) | -32% | 32 | 25.6 mg/kg | 267% | 222% | 0.8 mg/kg | – | – | – |
| COC12[C@@H]3N[C@@H]3CN1C1=C(C(=O)C(Nc3ccc(Cl)cc3)=C(C)C1=O)[C@@H]2COC(N)=O (some centres not stated) | – | 4 | 25.6 mg/kg | – | 144% | 6.4 mg/kg | 2.01 | – | T/C [7]: 250% |
| COC12[C@@H]3N[C@@H]3CN1C1=C(C(=O)C(Nc3nc(C)c(C)s3)=C(C)C1=O)[C@@H]2COC(N)=O (some centres not stated) | – | 128 | 25.6 mg/kg | 219% | 188% | 0.2 mg/kg | – | 1.29 | – |
| COC12[C@@H]3N[C@@H]3CN1c1c(O)c(C)c(/N=C3/C=CC(=N)N=C3)c(O)c1[C@@H]2COC(N)=O (some centres not stated) | – | 32 | 12.8 mg/kg | 206% | 277% | 0.4 mg/kg | – | -0.32 | – |
| COc1ccc(NC2=C(C)C(=O)C3=C(C2=O)[C@H](COC(N)=O)C2(OC)[C@@H]4N[C@@H]4CN32)cc1 (some centres not stated) | -76% | 16 | 12.8 mg/kg | – | – | – | 1.28 | – | T/C [7]: 268%; T/C [10]: 316% |
| COC12[C@@H]3N[C@@H]3CN1C1=C(C(=O)C(N=C3C=CC(=Nc4c(C)c(O)c5c(c4O)[C@H](COC(N)=O)C4(OC)[C@@H]6N[C@@H]6CN54)C=C3)=C(C)C1=O)[C@@H]2COC(N)=O (some centres not stated) | – | 8 | 25.6 mg/kg | – | 161% | 1.6 mg/kg | – | – | T/C [7]: 250% |
| COC12[C@@H]3N[C@@H]3CN1C1=C(C(=O)C(Nc3nc4cc(Cl)ccc4o3)=C(C)C1=O)[C@@H]2COC(N)=O (some centres not stated) | -33% | 16 | 25.6 mg/kg | 267% | 178% | 1.6 mg/kg | – | – | – |
| COC12[C@@H]3N[C@@H]3CN1c1c(O)c(C)c(/N=C3\C=CC(=O)C=C3C)c(O)c1[C@@H]2COC(N)=O (some centres not stated) | -34% | 64 | 25.6 mg/kg | 200% | 244% | 0.4 mg/kg | – | – | – |
| COc1ccc(NC2=C(C)C(=O)C3=C(C2=O)[C@H](COC(N)=O)C2(OC)[C@@H]4N[C@@H]4CN32)cn1 (some centres not stated) | -45% | 32 | 6.4 mg/kg | 233% | 211% | 0.2 mg/kg | – | 0.59 | – |
| COc1ccc(NC2=C(C)C(=O)C3=C(C2=O)[C@H](COC(N)=O)C2(OC)[C@@H]4N[C@@H]4CN32)cc1OC (some centres not stated) | – | 64 | 12.8 mg/kg | 278% | – | 0.2 mg/kg | – | – | Average weight gain [11]: 0.9 g; T/C [11]: 227%; Average weight gain [12]: -1.3 g; Average weight gain [13]: -0.6 g; T/C [13]: 252%; Average weight gain [14]: 0.6 g; T/C [14]: 263%; T/C [15]: 180%; T/C [10]: >333% |
| COC12[C@@H]3N[C@@H]3CN1C1=C(C(=O)C(Nc3nc(C)cs3)=C(C)C1=O)[C@@H]2COC(N)=O (some centres not stated) | – | 16 | 6.4 mg/kg | 224% | 172% | 0.4 mg/kg | – | 1.16 | – |
| [H][C@@]12CN3c4c(O)c(C)c(/N=C5C=C/C(=N\CC(=O)O)C=C/5)c(O)c4[C@H](COC(N)=O)C3(OC)[C@]1([H])N2 (some centres not stated) | – | 32 | 25.6 mg/kg | – | – | 0.8 mg/kg | -0.78 | – | T/C [7]: 294%; T/C [10]: 322% |
| [H][C@@]12CN3c4c(O)c(C)c(/N=C5C=C/C(=N\C(C)=O)C=C/5)c(O)c4[C@H](COC(N)=O)C3(OC)[C@]1([H])N2 (some centres not stated) | -40% | 128 | 25.6 mg/kg | 200% | – | 0.2 mg/kg | 0.33 | – | Average weight gain [16]: 1.4 g; Average weight gain [11]: 0.3 g; T/C [11]: 207%; Cures [17]: 0; Average weight gain [18]: -1.3 g; T/C [18]: 175%; Average weight gain [19]: 0.8 g; T/C [19]: 185%; T/C [10]: >333%; Cures [20]: 0; T/C [21]: 155% |
| COC12[C@@H]3N[C@@H]3CN1c1c(O)c(C)c(/N=C3/C=CN=N3)c(O)c1[C@@H]2COC(N)=O (some centres not stated) | -15% | – | 25.6 mg/kg | 161% | – | 0.8 mg/kg | – | – | T/C [10]: 333% |
| COC12[C@@H]3N[C@@H]3CN1c1c(O)c(C)c(N=C3C=CC(=O)C=C3)c(O)c1[C@@H]2COC(N)=O (some centres not stated) | -27% | 128 | 25.6 mg/kg | 144% | >300% | 0.2 mg/kg | 0.63 | – | – |
| COC12[C@@H]3N[C@@H]3CN1c1c(O)c(C)c(N=C3C=CC(=N)C=C3)c(O)c1[C@@H]2COC(N)=O (some centres not stated) | -64% | >64 | 12.8 mg/kg | – | – | < 0.2 mg/kg | 0.07 | – | T/C [7]: 250%; T/C [10]: >337% |
| COC12[C@@H]3N[C@@H]3CN1C1=C(C(=O)C(Nc3cc(C)ns3)=C(C)C1=O)[C@@H]2COC(N)=O (some centres not stated) | – | 32 | 25.6 mg/kg | 325% | 169% | – | – | -0.3 | – |
| COC12[C@@H]3N[C@@H]3CN1C1=C(C(=O)C(Nc3nccs3)=C(C)C1=O)[C@@H]2COC(N)=O (some centres not stated) | -22% | 32 | 6.4 mg/kg | 281% | 194% | 0.4 mg/kg | – | 0.62 | – |
| COC12[C@@H]3N[C@@H]3CN1C1=C(C(=O)C(Nc3cccnc3)=C(C)C1=O)[C@@H]2COC(N)=O (some centres not stated) | -33% | 16 | 3.2 mg/kg | 198% | 211% | 0.2 mg/kg | – | 0.52 | – |
| COC12[C@@H]3N[C@@H]3CN1C1=C(C(=O)C(Nc3cccc(N)c3)=C(C)C1=O)[C@@H]2COC(N)=O (some centres not stated) | -17% | >8 | 1.6 mg/kg | 200% | 222% | < 0.2 mg/kg | 0.07 | – | – |
| COC12[C@@H]3N[C@@H]3CN1C1=C(C(=O)C(Nc3ccc(C)cc3)=C(C)C1=O)[C@@H]2COC(N)=O (some centres not stated) | -37% | 32 | – | 200% | 206% | – | 1.86 | – | – |
| CO[C@@]12[C@H](COC(N)=O)C3=C(C(=O)C(C)=C(N)C3=O)N1C[C@@H]1N[C@@H]12 [MITOMYCIN] | -42% | – | 3.2 mg/kg | – | – | 0.2 mg/kg | – | – | Average weight gain [22]: 0.2 g; Cures [23]: 0; Cures [17]: 0; Average weight gain [13]: -0.1; T/C [13]: 200%; T/C [24]: 144%; Cures [25]: 0; T/C [26]: 155%; Average weight gain [15]: 0.5 g; T/C [15]: 152%; Average weight gain [21]: -0.1 g; T/C [21]: 165%; Cures [27]: 0 |
